In PMC9585524 (ACS Bio & Med Chem Au, 2022):
“Also recorded” adds a separate entry of the source.

Columns and labels:
estrogen receptors = details: cited from earlier work
blood S1P = experiment: Blood S1P in C57BL/6 mice after a single intraperitoneal dose, LC-MS/MS; type: in vivo; details: for S1P levels in blood: 5 mg/kg single intraperitoneal injection
How it was run: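 Male C57BL/6J mice in groups of four received 5 mg/kg test compound i.p. in 2% hydroxypropyl-β-cyclodextrin, and controls got an equal volume of vehicle. Blood was drawn at set times, with the earliest 1–2 min post-dose. Whole blood (10 μL) was extracted in methanol/chloroform with d7-S1P/d7-sphingosine internal standards (48 °C, 16 h), then treated with KOH/methanol. S1P was quantified by LC-MS/MS MRM (380.4 → 264.4).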

U937 cells = experiment: S1P levels in U937 cells by LC-MS/MS; type: cell-based, human; details: varying concentrations of 14c, 2 h, Figure 5A, duplicate
How it was run: (§1)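 U937 cells were grown in RPMI 1640 with 10% FBS, then moved to 0.5% FBS for 24 h. They were treated 2 h with test compound (30–1000 nM) plus 1 μM FTY720. Pellets (2–3 × 10^6 cells) were extracted in methanol/chloroform with deuterated internal standards and base-treated. S1P and FTY720-P were measured by LC-MS/MS, in duplicate.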

hSphK2 = molecular target: T1, hSphK2 (Homo sapiens, UniProt Q9NRA0); type: biochemical
T1 sequence (Q9NRA0 1-618 isoform Q9NRA0-2): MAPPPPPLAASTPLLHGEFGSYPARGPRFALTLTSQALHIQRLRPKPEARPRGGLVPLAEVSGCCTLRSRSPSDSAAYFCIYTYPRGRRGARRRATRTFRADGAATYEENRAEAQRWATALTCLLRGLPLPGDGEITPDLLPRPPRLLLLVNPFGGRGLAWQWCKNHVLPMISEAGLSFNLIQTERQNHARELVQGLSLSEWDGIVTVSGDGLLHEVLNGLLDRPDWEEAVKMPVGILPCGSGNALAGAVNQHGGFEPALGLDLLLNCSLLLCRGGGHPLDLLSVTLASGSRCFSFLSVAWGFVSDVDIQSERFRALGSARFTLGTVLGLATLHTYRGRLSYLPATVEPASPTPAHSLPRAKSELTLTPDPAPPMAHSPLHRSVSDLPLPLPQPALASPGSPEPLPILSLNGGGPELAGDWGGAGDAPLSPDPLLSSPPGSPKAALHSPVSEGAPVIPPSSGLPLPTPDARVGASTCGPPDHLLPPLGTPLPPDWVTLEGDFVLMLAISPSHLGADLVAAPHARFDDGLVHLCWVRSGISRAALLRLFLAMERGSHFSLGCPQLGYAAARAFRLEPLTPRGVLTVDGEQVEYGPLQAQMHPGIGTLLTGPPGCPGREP

SphK2 in U937 cells = experiment: FTY720-P levels in U937 cells; type: cell-based, human; details: 1 μM FTY720 and 14c at 30–1000 nM, Figure 5B, duplicate
How it was run: as §1

| SMILES | action at estrogen receptors (estrogen receptors) | S1P levels in blood (blood S1P; 4 h post dosing) | S1P levels in blood (blood S1P; after 24 h) | circulating (blood) S1P levels (blood S1P; mice, 5 mg/kg, overall statement) | S1P levels in U937 cells (U937 cells) | selectivity for SphK2 over SphK1 (hSphK2) [fold] | FTY720-P levels in U937 cells (SphK2 in U937 cells) |
| --- | --- | --- | --- | --- | --- | --- | --- |
| O=C(NCc1ccncc1)C12CC3CC(C1)CC(c1ccc(Cl)cc1)(C3)C2 [compound 1] | tamoxifen-mimetic |  |  |  |  |  |  |
| Cl.N=C(N)N1CCC[C@H]1c1nc(-c2ccc(CCC3CCCCC3)c(C(F)(F)F)c2)no1 [14c, (S)-2-(3-(4-(2-Cyclohexylethyl)-3-(trifluoromethyl)phenyl)-1,2,4-oxadiazol-5-yl)pyrrolidine-1-carboximidamide Hydrochloride] |  | doubling | returning close to baseline | sustained increase; also recorded: profound increases | dose-dependent decrease | ~200 | concentration-dependent decrease |
